# Source: ChEMBL document CHEMBL2417504, “A fundamental relationship between hydrophobic properties and biological activity for the duocarmycin class of DNA-alkylating antitumor drugs: hydrophobic-binding-driven bonding” (J Med Chem, 2013)
# Legend:
# L1210 = experiment: Cytotoxicity against mouse L1210 cells after 72 hrs by phosphatase assay; assay type: functional, cell-based; conditions: L1210, 72 h
# Method in brief: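 L1210 mouse lymphocytic leukemia cells seeded at 30,000 cells/mL in DMEM + 10% FBS, 100 μL/well, 24 h at 37 °C, 5% CO2; DMSO serial 10-fold dilutions added, six concentrations over 0–100 nM or 0–1000 nM, duplicate, 72 h.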
# [1] = Induction of w794 DNA alkylation (unknown origin) after 2 hrs by densitometric analysis relative to duocarmycin SA
# Method in brief: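 Loss of full-length labeled DNA quantified by densitometry of remaining non-alkylated DNA. Relative alkylation efficiency corrected for the 10-fold differences in compound concentrations used.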
# [2] = Solubility of the compound in water after 40 hrs; assay type: physicochemical; conditions: for solubility: buffer, 40 h; for solubility at 40 h: water
# [3] = Displacement of ethidium bromide from hairpin 5'AAAAA duplex DNA sequence (unknown origin) at 10 equivalent compound dose after 5 mins by FID assay
# [4] = Displacement of ethidium bromide from hairpin 5'AAAAA duplex DNA sequence (unknown origin) at 2 equivalent compound dose after 5 mins by FID assay
smiles,measurement,setting,value
COCCOc1c(OC)cc2cc(C(=O)N3C[C@@H](CCl)c4c3cc(O)c3[nH]c(C(=O)OC)cc43)[nH]c2c1OC,IC50,L1210,0.018 nM
COCCOCCOCCOCCOCCOc1c(OC)cc2cc(C(=O)N3C[C@@H](CCl)c4c3cc(O)c3[nH]c(C(=O)OC)cc43)[nH]c2c1OC,IC50,L1210,0.25 nM
COCCOCCOCCOCCOc1cc2cc(C(=O)N3C[C@@H](CCl)c4c3cc(O)c3[nH]c(C(=O)OC)cc43)[nH]c2c(OCCOCCOCCOCCOC)c1OCCOCCOCCOCCOC,fold change (FC),[1],0.001
same,IC50,L1210,35 nM
same,solubility,[2],> 19000 µg/mL
COCCOCCOCCOc1c(OC)cc2cc(C(=O)N3C[C@@H](CCl)c4c3cc(O)c3[nH]c(C(=O)OC)cc43)[nH]c2c1OC,IC50,L1210,0.07 nM
COCCOc1cc2cc(C(=O)N3C[C@@H](CCl)c4c3cc(O)c3[nH]c(C(=O)OC)cc43)[nH]c2c(OCCOC)c1OCCOC,inhibition,[3],50%
same,inhibition,[4],10%
same,fold change (FC),[1],0.9
same,IC50,L1210,0.037 nM
same,solubility at 40 h,[2],740 µg/mL
COCCOCCOCCOCCOCCOc1cc2cc(C(=O)N3C[C@@H](CCl)c4c3cc(O)c3[nH]c(C(=O)OC)cc43)[nH]c2c(OCCOCCOCCOCCOCCOC)c1OCCOCCOCCOCCOCCOC,fold change (FC),[1],0.0002
same,IC50,L1210,370 nM
same,solubility,[2],> 12000 µg/mL
COCCOCCOc1c(OC)cc2cc(C(=O)N3C[C@@H](CCl)c4c3cc(O)c3[nH]c(C(=O)OC)cc43)[nH]c2c1OC,IC50,L1210,0.035 nM
COC(=O)c1cc2c3c(cc(O)c2[nH]1)N(C(=O)c1cc2cc(OC)c(OC)c(OC)c2[nH]1)C[C@H]3CCl,inhibition,[3],97%
same,inhibition,[4],53%
same,fold change (FC),[1],1
same,IC50,L1210,0.008 nM
same,solubility at 40 h,[2],460 µg/mL
COCCOCCOCCOCCOc1c(OC)cc2cc(C(=O)N3C[C@@H](CCl)c4c3cc(O)c3[nH]c(C(=O)OC)cc43)[nH]c2c1OC,IC50,L1210,0.11 nM
COCCOCCOCCOc1cc2cc(C(=O)N3C[C@@H](CCl)c4c3cc(O)c3[nH]c(C(=O)OC)cc43)[nH]c2c(OCCOCCOCCOC)c1OCCOCCOCCOC,fold change (FC),[1],0.009
same,IC50,L1210,3.5 nM
same,solubility,[2],80000 µg/mL
COCCOCCOc1cc2cc(C(=O)N3C[C@@H](CCl)c4c3cc(O)c3[nH]c(C(=O)OC)cc43)[nH]c2c(OCCOCCOC)c1OCCOCCOC,inhibition,[3],27%
same,inhibition,[4],0%
same,fold change (FC),[1],0.08
same,IC50,L1210,0.26 nM
same,solubility at 40 h,[2],2000 µg/mL
